Source: ChEMBL document CHEMBL3603803, “Design and synthesis of dithiocarbamate linked β-carboline derivatives: DNA topoisomerase II inhibition with DNA binding and apoptosis inducing ability” (Bioorg Med Chem, 2015)

Experiments:
Type in all cases: functional, cell-based
[1] = test system: A549; assay: Cytotoxicity against human A549 cells after 48 hrs by MTT assay; details: A549, 48 h
In short: (§1)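 Human cancer cell lines (A549 lung, MCF-7 breast, DU-145 prostate, HeLa cervical) exposed to compounds for 48 h; 50% inhibitory concentration derived, average of three individual experiments; doxorubicin reference agent.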

[2] = test system: MCF7; assay: Cytotoxicity against human MCF7 cells after 48 hrs by MTT assay; details: MCF7, 48 h; in short: as §1
[3] = test system: DU-145; assay: Cytotoxicity against human DU145 cells after 48 hrs by MTT assay; details: DU-145, 48 h; in short: as §1
[4] = test system: HeLa; assay: Cytotoxicity against human HeLa cells after 48 hrs by MTT assay; in short: as §1

| Structure (SMILES) | IC50 [1] [µM] | IC50 [2] [µM] | IC50 [3] [µM] | IC50 [4] [µM] |
| --- | --- | --- | --- | --- |
| COc1cc(-c2nc(CNC(=S)SCc3ccccc3)cc3c4ccccc4n(C)c23)cc(OC)c1OC | 14.1 | 13.9 | 10.6 | 12.3 |
| COc1ccc(-c2nc(CN)cc3c2[nH]c2ccccc23)cc1 | 17.8 | 18.9 | 17.4 | 18.6 |
| COc1cccc2c1C(=O)c1c(O)c3c(c(O)c1C2=O)C[C@@](O)(C(=O)CO)C[C@@H]3O[C@H]1C[C@H](N)[C@H](O)[C@H](C)O1 [DOXORUBICIN] | 1.58 | 0.96 | 1.38 | 2.63 |
| C=CCSC(=S)NCc1cc2c3ccccc3n(C)c2c(-c2ccc(C(F)(F)F)cc2)n1 | 4.26 | 4.78 | 1.99 | 4.67 |
| COc1cc(-c2nc(CNC(=S)SC)cc3c2[nH]c2ccccc23)cc(OC)c1OC | 8.12 | 8.91 | 5.62 | 11.3 |
| C=CCSC(=S)NCc1cc2c([nH]c3ccccc32)c(-c2ccc(C(F)(F)F)cc2)n1 | 18.6 | 10.9 | 7.76 | 10.6 |
| COc1cc(-c2nc(CN)cc3c4ccccc4n(C)c23)cc(OC)c1OC | 18.2 | 15.1 | 14.8 | 19.9 |
| C=CCSC(=S)NCc1cc2c3ccccc3n(C)c2c(-c2cc(OC)c(OC)c(OC)c2)n1 | 18.1 | 20.6 | 19.4 | 19.9 |
| C=CCSC(=S)NCc1cc2c3ccccc3n(C)c2c(-c2ccc(F)cc2)n1 | 6.02 | 3.01 | 2.88 | 2.57 |
| FC(F)(F)c1ccc(-c2nc(CNC(=S)SCc3ccccc3)cc3c2[nH]c2ccccc23)cc1 | 9.33 | 12.3 | 5.88 | 3.98 |
| COc1ccc(-c2nc(CNC(=S)SC)cc3c4ccccc4n(C)c23)cc1 | 5.12 | 1.51 | 1.41 | 2.57 |
| C=CCSC(=S)NCc1cc2c([nH]c3ccccc32)c(-c2cc(OC)c(OC)c(OC)c2)n1 | 12.8 | 15.8 | 13.8 | 23.2 |
| Cn1c2ccccc2c2cc(CNC(=S)SCc3ccccc3)nc(-c3ccc(F)cc3)c21 | 6.76 | 2.75 | 4.78 | 3.16 |
| COc1cc(-c2nc(CN)cc3c2[nH]c2ccccc23)cc(OC)c1OC | 15.1 | 18.6 | 18.3 | 21.7 |
| C=CCSC(=S)NCc1cc2c3ccccc3n(C)c2c(-c2ccc(OC)cc2)n1 | 10 | 3.2 | 2.5 | 8.3 |
| COc1ccc(-c2nc(CNC(=S)SCc3ccccc3)cc3c2[nH]c2ccccc23)cc1 | 17.7 | 10 | 13.8 | 24.1 |
| COc1cc(-c2nc(CNC(=S)SCc3ccccc3)cc3c2[nH]c2ccccc23)cc(OC)c1OC | 27.5 | 25.8 | 17.3 | 14.5 |
